From ChEMBL document CHEMBL3272275, “Synthesis and antiinflammatory activity of some 1,2,3- and 1,2,4-triazolepropionic acids” (J Med Chem, 1978) come the findings set out here.

What all share (parameters): scale not given: the % may be the effect or the level left
In data set [1] the test system is Rattus norvegicus. Put plainly: Antiinflammatory activity against carrageenan/Evans blue dye-induced pleural effusion rat model assessed as reduction in pleural fluid volume at 0.4 mmol/kg, po administered 1 hr prior challenge measured 6 hrs post challenge relative to control. It counts as functional. In short, it runs like this:
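Oral dosing at 0.4 mmol/kg to groups of six rats, 1 h before intrapleural carrageenan plus Evans blue dye. Rats killed 6 h after the irritants and pleural fluid volume measured. Value is percent reduction in fluid volume relative to untreated controls.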

For data set [2], the system named is Rattus norvegicus. The data set is described as follows: Antiinflammatory activity in Freund's adjuvant-induced Lewis rat arthritis model assessed as reduction of paw volume at 0.2 mmol/kg, po qd administered on day 0 to day 21 of adjuvant challenge measured on day 7 by plethysmometry relative to control. It counts as functional.
Data set [3] deals with Rattus norvegicus. Put plainly: Antiinflammatory activity in Freund's adjuvant-induced Lewis rat arthritis model assessed as reduction of paw volume at 0.2 mmol/kg, po qd administered on day 0 to day 21 of adjuvant challenge measured on day 21 by plethysmometry relative to control. It counts as functional. Put shortly: (§1)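 Male Lewis rats (125-150 g) given an intradermal injection of 0.05 mL of 0.65% Mycobacterium tuberculosis suspension in Freund's adjuvant into the right hind plantar surface on day 0. Negative controls received mineral oil only. Dosing once daily by gavage, groups of six, days 0-21. Injected and uninjected hind-foot volume change over days 0-21 measured plethysmographically. Value is percent reduction relative to controls.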

Data set [4] deals with Rattus norvegicus. Put plainly: […] in Freund's adjuvant-induced Lewis rat arthritis model assessed as reduction of uninjected paw volume at 0.2 mmol/kg, po qd administered on day 0 to day 21 of adjuvant challenge measured on day 21 by plethysmometry relative to control. To be noted: in vivo. It counts as organism-based. Put shortly: as §1

Molecules are shown by their SMILES.

For `O=C(O)CCn1ncc(-c2cccc(Cl)c2)n1`, the Activity in the data set on Rattus norvegicus [1] is reported as 19%; in the data set on Rattus norvegicus [2], 28%; in the data set with Rattus norvegicus [3], 42%; with Rattus norvegicus [4], 26%.

`O=C(O)CCc1nc(-c2ccccc2)n[nH]1`: the Activity in the data set with Rattus norvegicus [1] is given as -1.7%; in the data set on Rattus norvegicus [2], 9.1%; in the data set on Rattus norvegicus [3], 4.2%; with Rattus norvegicus [4] it was 30%.

As to `Cc1cccc(-c2cn(CCC(=O)O)nn2)c1`, the Activity in the data set on Rattus norvegicus [1] is recorded as 0%; with Rattus norvegicus [2], 10%; in the data set with Rattus norvegicus [3], -7.8%; with Rattus norvegicus [4], 22%.

In the case of `O=C(O)CCc1cnn(-c2cccc(Cl)c2)n1`, the Activity in the data set on Rattus norvegicus [1] stood at 33%; in the data set with Rattus norvegicus [2], 13%; in the data set on Rattus norvegicus [3] it was 32%; with Rattus norvegicus [4] it was 11%.

For the molecule `O=C(O)CCc1ncn(-c2ccccc2)n1`, the Activity in the data set with Rattus norvegicus [1] is recorded as 12%; with Rattus norvegicus [2] it was 1.3%; in the data set with Rattus norvegicus [3], -0.6%; in the data set on Rattus norvegicus [4] it was -15%.

Consider `O=C(O)CCCn1ncc(-c2ccccc2)n1`, for which the Activity was 13% in the data set on Rattus norvegicus [1], -1.8% with Rattus norvegicus [2], 14% in the data set on Rattus norvegicus [3] and 1.4% with Rattus norvegicus [4].

Consider `Nc1cccc(-c2cn(CCC(=O)O)nn2)c1`, for which the Activity is listed as 1.4% with Rattus norvegicus [1], 2.8% with Rattus norvegicus [2], 14% with Rattus norvegicus [3] and -6.7% with Rattus norvegicus [4].

`CCCCC1C(=O)N(c2ccccc2)N(c2ccccc2)C1=O` [PHENYLBUTAZONE]: the Activity in the data set with Rattus norvegicus [1] turned out to be 28%; in the data set with Rattus norvegicus [2] it was 33%; with Rattus norvegicus [3] it was 39%; in the data set on Rattus norvegicus [4], 36%.

`O=C(O)CCc1nc(-c2cccc(Cl)c2)n[nH]1`: the Activity in the data set on Rattus norvegicus [1] is on record as 2.9%; in the data set with Rattus norvegicus [2] it was 3%; with Rattus norvegicus [3], 3%; in the data set on Rattus norvegicus [4], 3%.

For `O=C(O)CCn1cc(-c2cccc(Br)c2)nn1`, the Activity in the data set with Rattus norvegicus [1] came out at 11%; in the data set on Rattus norvegicus [2] it was 0%; in the data set with Rattus norvegicus [3], 7.2%; in the data set with Rattus norvegicus [4], 23%.

With `O=C(O)Cn1ncc(-c2ccccc2)n1`, the Activity with Rattus norvegicus [1] is recorded as -5%; with Rattus norvegicus [2], -17%; in the data set on Rattus norvegicus [3], -9%; with Rattus norvegicus [4] it was 45%.

Consider `O=C(O)CCc1cnn(-c2ccccc2)n1`, for which the Activity in the data set on Rattus norvegicus [1] was determined as 28%; with Rattus norvegicus [2], 9.1%; with Rattus norvegicus [3], 24%; in the data set on Rattus norvegicus [4], 36%.

On to `CC(=O)c1nn(CCC(=O)O)nc1-c1ccccc1`, for which the Activity with Rattus norvegicus [1] was 2.6%; in the data set with Rattus norvegicus [2], 13%; in the data set on Rattus norvegicus [3], -8%; with Rattus norvegicus [4] it was -30%.

Take `O=C(O)CCn1cnc(-c2ccccc2)n1`: the Activity in the data set on Rattus norvegicus [1] is -3.7%; in the data set on Rattus norvegicus [2], 4.4%; with Rattus norvegicus [3] it was 8.6%; in the data set with Rattus norvegicus [4] it was 10%.

Regarding `O=C(O)CCn1cc(-c2cccc(F)c2)nn1`, the Activity in the data set on Rattus norvegicus [1] was 1.7%; in the data set with Rattus norvegicus [2] it was -9.9%; with Rattus norvegicus [3], -10%; with Rattus norvegicus [4], 1.6%.

With `O=C(O)CCc1nnn(-c2cccc(Br)c2)n1`, the Activity in the data set with Rattus norvegicus [1] is listed as 21%; in the data set with Rattus norvegicus [2] it was 17%; in the data set with Rattus norvegicus [3] it was 34%; with Rattus norvegicus [4], 22%.

As to `Cc1cccc(-c2n[nH]c(CCC(=O)O)n2)c1`, in the data set with Rattus norvegicus [1], the Activity was -3%.

Regarding `CN(C)c1nn(CCC(=O)[O-])nc1-c1ccccc1.[Na+]`, the Activity in the data set on Rattus norvegicus [1] stood at 0%.

In the case of `O=C(O)/C=C/c1cnn(-c2cccc(Cl)c2)n1`, the Activity in the data set on Rattus norvegicus [1] was found to be 18%.

`Cc1nn(CCC(=O)O)nc1-c1ccccc1`: the Activity in the data set on Rattus norvegicus [1] is given as 17%.

For `O=C(O)CCc1ncn(-c2cccc(Cl)c2)n1`, the Activity in the data set with Rattus norvegicus [1] was determined as 7.5%.

On to `O=C(O)CCn1nncc1-c1ccccc1`, for which, in the data set with Rattus norvegicus [1], the Activity is reported as 5%.

On to `Cl.O=C(O)CCn1ncc(-c2cccnc2)n1`, for which, in the data set on Rattus norvegicus [1], the Activity is reported as -1.3%.
